From publication PMC2767302 (Circulation, 2008)

Experiments:
plasma cGMP = type: in vivo, dog; conditions: oral 350 μg/kg; normal conscious dogs; n=6
How it was run: (§1)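 Adult male mongrel dogs (15-20 kg) with a femoral arterial port were fed 100 mEq/day sodium for 5 days, with water ad lib and sling acclimation. On the study day they were fasted and kept 30 min in a sling while conscious. Randomized single oral 350 μg/kg dose (conjugate n=5; unconjugated peptide n=6; vehicle n=6). MAP and blood were taken at baseline and 10–240 min. Plasma hBNP and cGMP were measured by radioimmunoassay. Mean ± SEM; repeated-measures ANOVA with Bonferroni.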

normal conscious dogs = experiment: Mean arterial pressure after acute oral administration in normal conscious dogs; type: in vivo, dog; conditions: oral 350 μg/kg, n=6, up to 240 min
How it was run: as §1

[1] = native BNP; quoted in the discussion, no reference given; cited from earlier work

In the case of “native hBNP: native human B-type natriuretic peptide, 32 amino acid mature form”, the “Plasma cGMP response (in words)” value (plasma cGMP) is listed as “not statistically different from baseline levels”, the “MAP response throughout the study (in words)” value (normal conscious dogs) is listed as “did not change” and the Half life [1] is listed as “approximately 20 minutes”.
